The source made the active and inactive calls. The calls are words filed in the database; no cut-off is given here. Bounds are passed on as bounds.

The values below come from ChEMBL document CHEMBL1151781, “Selectivity of inhibitors of endocannabinoid biosynthesis evaluated by activity-based protein profiling” (Bioorg Med Chem Lett, 2008).

In test [1] the target is Tripeptidyl-peptidase 2 (Mus musculus) (UniProt Q64514). As to conditions: Brain, 5 uM.
The target of test [2] is T1, Platelet-activating factor acetylhydrolase (Mus musculus) (UniProt Q60963).
T1 sequence (whole entry): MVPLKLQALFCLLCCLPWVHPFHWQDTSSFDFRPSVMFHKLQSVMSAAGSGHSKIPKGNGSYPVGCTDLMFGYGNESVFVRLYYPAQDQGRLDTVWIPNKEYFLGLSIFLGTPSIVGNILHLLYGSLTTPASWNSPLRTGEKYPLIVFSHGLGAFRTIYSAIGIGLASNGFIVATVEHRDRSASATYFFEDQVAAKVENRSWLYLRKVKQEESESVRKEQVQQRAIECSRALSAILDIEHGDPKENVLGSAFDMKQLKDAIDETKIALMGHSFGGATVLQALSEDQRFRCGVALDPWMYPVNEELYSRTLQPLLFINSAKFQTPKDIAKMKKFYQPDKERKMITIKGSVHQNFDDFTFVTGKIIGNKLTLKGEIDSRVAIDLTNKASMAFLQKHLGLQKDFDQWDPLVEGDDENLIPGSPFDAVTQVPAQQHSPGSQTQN
Description: Inhibition of PLA2g7 in mouse brain by LC-MS analysis. The format is tissue-based.

Test [3] deals with T2, Fatty-acid amide hydrolase 1 (Mus musculus) (UniProt O08914).
T2 sequence (whole entry): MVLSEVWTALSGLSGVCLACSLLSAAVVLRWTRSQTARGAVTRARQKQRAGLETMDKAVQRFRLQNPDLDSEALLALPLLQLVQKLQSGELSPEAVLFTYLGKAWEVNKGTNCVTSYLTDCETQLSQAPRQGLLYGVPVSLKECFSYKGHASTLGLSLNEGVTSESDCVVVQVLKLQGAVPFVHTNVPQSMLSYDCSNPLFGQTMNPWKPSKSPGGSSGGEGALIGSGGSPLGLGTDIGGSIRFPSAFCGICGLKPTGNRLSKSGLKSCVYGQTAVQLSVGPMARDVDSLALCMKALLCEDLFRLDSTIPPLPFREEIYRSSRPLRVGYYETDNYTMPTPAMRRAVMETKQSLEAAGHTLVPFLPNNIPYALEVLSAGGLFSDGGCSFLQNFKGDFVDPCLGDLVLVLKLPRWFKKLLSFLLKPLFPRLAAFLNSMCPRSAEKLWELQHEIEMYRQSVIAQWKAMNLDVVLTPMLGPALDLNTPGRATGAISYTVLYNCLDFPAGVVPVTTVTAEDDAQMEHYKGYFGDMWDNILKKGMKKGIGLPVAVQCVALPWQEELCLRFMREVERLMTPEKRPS
Description: Inhibition of FAAH in mouse brain assessed as reduction in spectral count at 50 uM treated for 30 mins by ABPP-MudPIT assay relative to control. The format is tissue-based. An outline of the steps:
(§1)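 Mouse brain proteome was treated with inhibitor at the stated single concentration, or DMSO as control, for 30 min. FP-biotin (5 μM) was then added for 120 min, followed by avidin enrichment and LC-MS (ABPP-MudPIT). Runs were in triplicate. Only hydrolases with >15 average spectral counts in control were quantified. Blockade is the percent reduction in average spectral counts versus DMSO; >60% defined a target.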

The target of test [4] is Diacylglycerol lipase-alpha (Homo sapiens, UniProt Q9Y4D2). Description: Inhibition of human recombinant DAGLalpha overexpressed in african green monkey COS7 cells. The format is cell-based, COS-7.
Chain of Diacylglycerol lipase-alpha (Q9Y4D2 whole entry): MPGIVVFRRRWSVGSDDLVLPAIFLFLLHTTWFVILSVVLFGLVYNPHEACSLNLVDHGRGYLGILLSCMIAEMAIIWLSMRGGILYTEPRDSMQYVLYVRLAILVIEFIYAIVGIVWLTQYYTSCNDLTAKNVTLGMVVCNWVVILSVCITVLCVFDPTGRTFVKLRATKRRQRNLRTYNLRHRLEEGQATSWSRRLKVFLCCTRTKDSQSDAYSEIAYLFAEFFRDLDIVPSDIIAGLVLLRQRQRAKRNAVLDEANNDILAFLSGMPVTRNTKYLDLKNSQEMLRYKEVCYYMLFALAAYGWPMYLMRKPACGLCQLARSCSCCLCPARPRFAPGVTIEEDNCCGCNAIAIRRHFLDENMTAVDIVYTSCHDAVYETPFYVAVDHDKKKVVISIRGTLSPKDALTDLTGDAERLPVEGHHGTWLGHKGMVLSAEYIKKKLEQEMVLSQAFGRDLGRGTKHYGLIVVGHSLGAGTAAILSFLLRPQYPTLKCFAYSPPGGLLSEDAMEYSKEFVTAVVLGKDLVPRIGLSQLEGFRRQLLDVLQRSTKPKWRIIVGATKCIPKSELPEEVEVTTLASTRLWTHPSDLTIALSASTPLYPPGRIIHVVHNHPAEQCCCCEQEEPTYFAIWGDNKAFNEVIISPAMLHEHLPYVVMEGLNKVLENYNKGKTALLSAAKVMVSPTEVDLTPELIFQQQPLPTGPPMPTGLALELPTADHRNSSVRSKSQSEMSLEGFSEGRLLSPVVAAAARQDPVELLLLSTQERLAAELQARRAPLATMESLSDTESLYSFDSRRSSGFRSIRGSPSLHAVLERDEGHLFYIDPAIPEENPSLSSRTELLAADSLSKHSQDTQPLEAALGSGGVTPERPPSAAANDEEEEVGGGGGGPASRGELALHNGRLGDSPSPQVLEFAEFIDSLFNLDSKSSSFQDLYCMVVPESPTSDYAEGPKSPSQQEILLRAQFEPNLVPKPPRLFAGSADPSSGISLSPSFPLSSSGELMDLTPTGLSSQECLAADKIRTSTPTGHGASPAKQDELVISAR
Test [5] addresses T3, Phosphatidylserine lipase ABHD16A (Mus musculus) (UniProt Q9Z1Q2).
T3 sequence (whole entry): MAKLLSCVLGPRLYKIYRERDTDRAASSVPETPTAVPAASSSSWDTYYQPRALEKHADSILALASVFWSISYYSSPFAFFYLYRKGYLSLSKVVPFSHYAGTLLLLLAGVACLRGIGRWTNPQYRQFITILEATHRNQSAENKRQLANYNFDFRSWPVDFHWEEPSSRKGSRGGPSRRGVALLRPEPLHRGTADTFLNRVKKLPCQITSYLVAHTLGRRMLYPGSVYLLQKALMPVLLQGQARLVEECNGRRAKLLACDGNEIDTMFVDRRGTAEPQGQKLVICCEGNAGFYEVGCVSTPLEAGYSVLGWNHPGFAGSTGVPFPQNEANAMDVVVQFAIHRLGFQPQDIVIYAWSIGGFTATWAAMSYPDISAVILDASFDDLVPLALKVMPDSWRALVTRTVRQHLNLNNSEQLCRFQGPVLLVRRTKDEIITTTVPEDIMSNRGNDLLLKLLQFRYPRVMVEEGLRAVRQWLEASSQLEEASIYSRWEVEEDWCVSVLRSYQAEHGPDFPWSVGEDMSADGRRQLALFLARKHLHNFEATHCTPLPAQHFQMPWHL
Description: Inhibition of BAT5 in mouse brain assessed as reduction in spectral count at 50 uM treated for 30 mins by ABPP-MudPIT assay relative to control. The format is tissue-based. In outline:
as §1

Chain of Tripeptidyl-peptidase 2 (Mus musculus) (Q64514 whole entry): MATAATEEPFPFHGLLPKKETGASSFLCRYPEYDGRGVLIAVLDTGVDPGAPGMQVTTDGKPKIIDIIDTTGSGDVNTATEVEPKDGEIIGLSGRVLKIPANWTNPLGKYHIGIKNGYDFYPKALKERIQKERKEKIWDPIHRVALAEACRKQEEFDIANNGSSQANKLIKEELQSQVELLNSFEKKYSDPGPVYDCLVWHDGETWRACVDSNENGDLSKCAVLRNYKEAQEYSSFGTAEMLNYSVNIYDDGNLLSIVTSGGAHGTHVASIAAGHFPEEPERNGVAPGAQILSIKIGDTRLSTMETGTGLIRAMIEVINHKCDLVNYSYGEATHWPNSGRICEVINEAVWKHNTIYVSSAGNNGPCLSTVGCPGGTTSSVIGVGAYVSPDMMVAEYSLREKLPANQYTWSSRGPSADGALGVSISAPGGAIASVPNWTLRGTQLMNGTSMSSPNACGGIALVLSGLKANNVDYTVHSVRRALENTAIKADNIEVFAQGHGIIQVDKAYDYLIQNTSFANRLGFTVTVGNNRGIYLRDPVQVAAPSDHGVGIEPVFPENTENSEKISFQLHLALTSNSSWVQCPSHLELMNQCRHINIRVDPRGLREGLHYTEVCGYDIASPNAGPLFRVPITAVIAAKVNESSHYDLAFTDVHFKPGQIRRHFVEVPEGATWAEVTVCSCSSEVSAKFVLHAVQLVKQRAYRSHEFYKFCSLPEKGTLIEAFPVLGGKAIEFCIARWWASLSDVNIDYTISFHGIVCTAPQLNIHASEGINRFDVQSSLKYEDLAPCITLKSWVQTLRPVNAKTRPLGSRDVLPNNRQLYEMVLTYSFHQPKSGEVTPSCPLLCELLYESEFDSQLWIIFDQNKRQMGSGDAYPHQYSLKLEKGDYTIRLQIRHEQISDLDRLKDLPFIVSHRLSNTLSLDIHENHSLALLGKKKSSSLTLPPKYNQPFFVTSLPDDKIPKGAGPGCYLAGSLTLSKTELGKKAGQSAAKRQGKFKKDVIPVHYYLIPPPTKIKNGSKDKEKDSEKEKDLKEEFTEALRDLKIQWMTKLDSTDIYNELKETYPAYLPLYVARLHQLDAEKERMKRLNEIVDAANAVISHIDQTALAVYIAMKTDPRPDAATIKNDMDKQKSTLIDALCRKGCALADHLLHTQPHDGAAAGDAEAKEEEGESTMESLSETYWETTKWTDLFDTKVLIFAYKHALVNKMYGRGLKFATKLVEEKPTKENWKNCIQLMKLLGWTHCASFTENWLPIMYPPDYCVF

In general, inhibition refers to the drop in the measured response relative to a control, in per cent. The compound `CCCCCCCCCCC[C@@H](C[C@@H]1OC(=O)[C@H]1CCCCCC)OC(=O)[C@H](CC(C)C)NC=O` [ORLISTAT] registered an inhibition in test [1] above 60%.
A word on the IC50: it is the midpoint of a concentration-inhibition curve. In the case of `O=C(NCCCCCCNC(=O)ON=C1CCCCC1)ON=C1CCCCC1`, the outcome in test [2] was Active. The inhibition in test [3] and in test [5] was above 60% each time. Besides, the IC50 in test [4] was found to be 60 nM.
